Key:
[1] = biological target: T1, Nitric oxide synthase 1 (Homo sapiens, UniProt P29475); test: Inhibition of recombinant nNOS (unknown origin) assessed as conversion of L-[3H]-arginine to L-[3H]-citrulline at 1 mM after 30 mins
Method in brief: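 Recombinant nNOS (21.05 nmol/min/mg) in 25 mM Tris-HCl pH 7.6 with DTT, H4-biopterin, FAD, inosine, BSA, CaCl2, L-arginine and 50 nM L-[3H]-arginine. Compound at 1 mM; 37 °C, 30 min. Stopped with cold HEPES/EGTA/L-citrulline pH 5.5, Dowex-50W (Na+) separation, [3H]-citrulline by scintillation. NADPH-omitted blank subtracted. Mean of three experiments in triplicate.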

[2] = biological target: Nitric oxide synthase, inducible (Homo sapiens) (UniProt P35228); test: Inhibition of recombinant iNOS (unknown origin) assessed as conversion of L-[3H]-arginine to L-[3H]-citrulline at 1 mM after 30 mins
Sequence of Nitric oxide synthase, inducible (Homo sapiens) (P35228 whole entry): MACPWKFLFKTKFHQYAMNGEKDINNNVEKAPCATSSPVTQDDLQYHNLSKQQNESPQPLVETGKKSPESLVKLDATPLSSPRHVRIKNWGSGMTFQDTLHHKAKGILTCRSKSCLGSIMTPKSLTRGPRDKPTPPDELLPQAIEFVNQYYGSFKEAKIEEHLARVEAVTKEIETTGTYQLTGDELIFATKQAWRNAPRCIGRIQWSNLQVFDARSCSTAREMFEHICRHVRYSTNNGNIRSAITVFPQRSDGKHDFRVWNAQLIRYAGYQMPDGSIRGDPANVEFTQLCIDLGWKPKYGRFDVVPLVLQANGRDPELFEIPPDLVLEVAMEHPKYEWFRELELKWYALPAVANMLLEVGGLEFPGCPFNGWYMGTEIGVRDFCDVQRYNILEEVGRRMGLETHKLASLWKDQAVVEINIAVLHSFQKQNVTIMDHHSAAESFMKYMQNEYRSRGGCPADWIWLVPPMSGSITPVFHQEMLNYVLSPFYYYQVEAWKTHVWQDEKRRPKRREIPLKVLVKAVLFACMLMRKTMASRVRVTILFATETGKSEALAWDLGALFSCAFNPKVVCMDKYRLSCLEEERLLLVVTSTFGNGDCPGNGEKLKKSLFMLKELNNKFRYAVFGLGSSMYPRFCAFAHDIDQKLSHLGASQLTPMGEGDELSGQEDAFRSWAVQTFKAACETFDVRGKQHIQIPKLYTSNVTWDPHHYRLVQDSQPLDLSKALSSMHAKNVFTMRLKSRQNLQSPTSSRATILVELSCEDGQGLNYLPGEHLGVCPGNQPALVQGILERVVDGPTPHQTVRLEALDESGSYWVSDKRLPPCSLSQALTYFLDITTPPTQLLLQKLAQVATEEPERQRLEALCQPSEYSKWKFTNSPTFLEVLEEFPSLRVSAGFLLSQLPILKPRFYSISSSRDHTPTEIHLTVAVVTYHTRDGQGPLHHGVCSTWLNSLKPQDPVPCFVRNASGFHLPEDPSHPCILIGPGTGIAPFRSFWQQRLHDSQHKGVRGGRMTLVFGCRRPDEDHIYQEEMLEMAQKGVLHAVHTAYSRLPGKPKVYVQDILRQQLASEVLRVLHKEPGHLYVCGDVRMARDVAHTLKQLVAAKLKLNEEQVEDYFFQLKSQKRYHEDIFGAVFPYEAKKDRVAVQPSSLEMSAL
Method in brief: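 Recombinant iNOS was tested with each compound at 1 mM. Activity is expressed relative to control and reported as % inhibition. Each value is the mean of three experiments, each run in triplicate.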

[3] = biological target: T1, Nitric oxide synthase 1; test: Inhibition of recombinant nNOS (unknown origin) assessed as conversion of L-[3H]-arginine to L-[3H]-citrulline after 30 mins
Method in brief: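 Bredt–Snyder radiometric citrulline assay using recombinant nNOS in 25 mM Tris-HCl pH 7.6 with DTT, H4-biopterin, FAD, inosine, BSA, 0.1 mM CaCl2, L-arginine and 50 nM L-[3H]-arginine. Incubated at 37 °C for 30 min, then Dowex-50W separation and scintillation counting. Blank without NADPH subtracted. IC50 given in mM.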

T1 sequence (P29475 whole entry): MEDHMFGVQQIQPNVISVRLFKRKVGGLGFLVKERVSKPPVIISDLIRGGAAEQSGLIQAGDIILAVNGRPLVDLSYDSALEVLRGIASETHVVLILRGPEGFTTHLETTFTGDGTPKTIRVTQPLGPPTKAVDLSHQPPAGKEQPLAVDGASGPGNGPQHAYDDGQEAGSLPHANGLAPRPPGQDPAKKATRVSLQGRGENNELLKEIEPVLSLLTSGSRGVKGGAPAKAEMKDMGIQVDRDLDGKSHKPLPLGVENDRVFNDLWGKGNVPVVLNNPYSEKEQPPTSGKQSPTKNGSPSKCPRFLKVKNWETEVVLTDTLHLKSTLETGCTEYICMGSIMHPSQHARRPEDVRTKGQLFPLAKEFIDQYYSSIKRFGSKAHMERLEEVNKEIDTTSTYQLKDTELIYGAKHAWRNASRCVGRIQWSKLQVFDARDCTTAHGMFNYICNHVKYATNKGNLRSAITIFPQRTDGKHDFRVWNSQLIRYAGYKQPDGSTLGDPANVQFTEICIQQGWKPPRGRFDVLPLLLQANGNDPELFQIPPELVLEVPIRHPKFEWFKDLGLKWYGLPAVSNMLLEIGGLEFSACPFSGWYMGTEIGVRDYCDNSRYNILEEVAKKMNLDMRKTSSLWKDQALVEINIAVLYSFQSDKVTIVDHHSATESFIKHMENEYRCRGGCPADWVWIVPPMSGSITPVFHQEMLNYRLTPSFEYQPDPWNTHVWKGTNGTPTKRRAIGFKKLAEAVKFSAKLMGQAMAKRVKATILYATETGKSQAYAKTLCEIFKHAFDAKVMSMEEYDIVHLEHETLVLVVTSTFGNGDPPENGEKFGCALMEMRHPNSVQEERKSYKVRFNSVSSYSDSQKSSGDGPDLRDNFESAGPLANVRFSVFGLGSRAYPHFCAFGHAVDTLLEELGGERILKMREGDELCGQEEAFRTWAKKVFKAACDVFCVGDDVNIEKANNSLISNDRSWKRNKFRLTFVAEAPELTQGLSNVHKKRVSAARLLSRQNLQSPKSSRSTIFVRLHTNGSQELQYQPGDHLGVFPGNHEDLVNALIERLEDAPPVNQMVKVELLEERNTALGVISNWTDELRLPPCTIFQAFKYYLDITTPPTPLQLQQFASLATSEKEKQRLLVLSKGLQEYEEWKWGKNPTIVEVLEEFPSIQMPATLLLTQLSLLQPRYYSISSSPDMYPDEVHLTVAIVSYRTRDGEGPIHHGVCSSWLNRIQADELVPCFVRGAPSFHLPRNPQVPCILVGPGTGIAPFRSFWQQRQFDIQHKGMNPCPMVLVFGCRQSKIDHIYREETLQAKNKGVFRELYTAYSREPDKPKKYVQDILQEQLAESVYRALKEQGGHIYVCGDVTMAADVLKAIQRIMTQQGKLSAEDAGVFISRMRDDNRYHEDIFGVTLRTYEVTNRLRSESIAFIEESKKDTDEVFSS

Row | inhibition [1] [%] | inhibition [2] [%] | IC50 [3] [µM] | SMILES
1 | 21.6 | 49.2 |  | Nc1cc(Cl)c(Cl)cc1C1=NN(C(=O)Cc2ccccc2)CC1
2 | 52.4 |  |  | CCCC(=O)N1CCC(c2ccccc2N)=N1
3 | 82.5 | 18.3 | 400 | COc1cc(N)c(C2=NN(C(=O)CCc3ccccc3)CC2)c(OC)c1OC
4 | 61.1 | 17 |  | Nc1ccc(Cl)cc1C1=NN(C(=O)c2ccccc2)CC1
5 | 49.9 | 1.85 |  | COc1ccc(N)c(C2=NN(C(=O)C3CCCC3)CC2)c1
6 | 38.8 | 14.8 |  | Nc1ccccc1C1=NN(C(=O)C2CC2)CC1
7 | 55.3 | 23.7 | 880 | COc1cc(N)c(C2=NN(C(=O)CCc3ccccc3)CC2)cc1OC
8 | 33.7 | 7.73 |  | CC(=O)N1CCC(c2ccccc2N)=N1
9 | 38.3 | 1.91 |  | COc1ccc(N)c(C2=NN(C(=O)C3CCC3)CC2)c1
10 | 25.9 | 21.2 |  | COc1ccc(N)c(C2=NN(C(=O)CCc3ccccc3)CC2)c1
11 | 58.9 | 12.2 |  | COc1ccc(N)c(C2=NN(C(=O)c3ccccc3)CC2)c1
12 | 35.1 | 21 |  | COc1cc(N)c(C2=NN(C(=O)Cc3ccccc3)CC2)cc1OC
13 | 47.6 | 1.03 |  | CC(=O)N1CCC(c2cc(Cl)ccc2N)=N1
14 | 34.7 | 13.1 |  | CCCC(=O)N1CCC(c2cc(OC)ccc2N)=N1
15 | 46.1 | 13.7 |  | CCC(=O)N1CCC(c2cc(Cl)ccc2N)=N1
16 | 18.2 | 34.6 |  | Nc1ccc(Cl)cc1C1=NN(C(=O)Cc2ccccc2)CC1
17 | 2.97 | 50.2 |  | Nc1cc(Cl)c(Cl)cc1C1=NN(C(=O)CCc2ccccc2)CC1
18 | 0.03 | 15 |  | COc1ccc(N)c(C2=NN(C(=O)Cc3ccccc3)CC2)c1
19 | 25.1 | 28.9 |  | COc1cc(N)c(C2=NN(C(=O)c3ccccc3)CC2)cc1OC

Row | inhibition [1] [%] | inhibition [2] [%] | IC50 [3] [µM] | SMILES
20 | 0.05 | 30.1 |  | COc1cc(N)c(C2=NN(C(=O)C3CC3)CC2)c(OC)c1OC
21 | 34.4 | 0.29 |  | CCCC(=O)N1CCC(c2cc(Cl)ccc2N)=N1
22 | 0.62 | 36.1 |  | Nc1cc(Cl)c(Cl)cc1C1=NN(C(=O)c2ccccc2)CC1
23 | 36.5 | 6.88 |  | CCC(=O)N1CCC(c2ccccc2N)=N1
24 | 62.2 | 13.2 |  | COc1ccc(N)c(C2=NN(C(=O)C3CCCCC3)CC2)c1
25 | 53.3 | 20.4 |  | CCC(=O)N1CCC(c2cc(OC)ccc2N)=N1
26 | 48.4 | 23.4 |  | COc1cc(N)c(C2=NN(C(=O)Cc3ccccc3)CC2)c(OC)c1OC
27 | 57 | 8.7 |  | Nc1ccccc1C1=NN(C(=O)c2ccccc2)CC1
28 | 38 | 20.4 |  | COc1ccc(N)c(C2=NN(C(C)=O)CC2)c1
29 | 49.8 | 0.18 |  | CCCCC(=O)N1CCC(c2cc(OC)ccc2N)=N1
30 | 19.6 | 25.2 |  | COc1cc(N)c(C2=NN(C(=O)C3CC3)CC2)cc1OC
31 | 2.68 | 2.31 |  | Nc1ccccc1C1=NN(C(=O)Cc2ccccc2)CC1
32 | 32.4 | 31.4 |  | Nc1ccc(Cl)cc1C1=NN(C(=O)CCc2ccccc2)CC1
33 | 62.2 | 19.9 |  | COc1ccc(N)c(C2=NN(C(=O)C3CC3)CC2)c1
34 | 7.36 | 5.64 |  | Nc1ccccc1C1=NN(C(=O)CCc2ccccc2)CC1
35 | 50.5 | 15.5 |  | Nc1cc(Cl)c(Cl)cc1C1=NN(C(=O)C2CC2)CC1
36 | 62.9 | 8.14 | 530 | COc1cc(N)c(C2=NN(C(=O)c3ccccc3)CC2)c(OC)c1OC
37 | 70.2 | 18.9 |  | Nc1ccc(Cl)cc1C1=NN(C(=O)C2CC2)CC1

From ChEMBL document CHEMBL2396629, “Synthesis and biological evaluation of 4,5-dihydro-1H-pyrazole derivatives as potential nNOS/iNOS selective inhibitors. Part 2: Influence of diverse substituents in both the phenyl moiety and the acyl group” (Bioorg Med Chem, 2013)
